Activity calls are given as the source filed them. The calls are words filed in the database; no cut-off is given here.
Tests used:
CHO [1] = assay: Phototoxicity in transformed CHO cells after 24 hrs incubation in dark by WST1 assay; format: functional, cell-based; settings: Cricetulus griseus, light or radiation study
In short: (§1)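 CHO cells (50,000/well, McCoy's 5A with 10% FCS) grown 24 h, then dosed with a concentration range in duplicate (DMSO under 0.5% final). Either kept dark or irradiated at once (4.5 J/cm²: 0.36 UVA plus 4.14 visible, 750 W m⁻²), then 24 h at 37 °C. After PBS washes, 20 min with WST1 and absorbance read at 450 nm. IC50 is the 50% drop versus control.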

CHO-K1 [2] = assay: Clastogenic activity in CHOK1 cells assessed as lowest drug concentration required to increase number of micronucleated cells after 3 hrs of UV irradiation by micronucleus assay; format: functional, Cricetulus griseus
In short: (§2)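 CHO-K1 cells (50,000, chamber slides) grown 24 h, then dosed with a concentration range in duplicate, either kept dark or irradiated at once (4.5 J/cm², 1 min, 320–800 nm, 750 W m⁻², samples held at 4 °C). Exposure 3 h at 37 °C, then 5 μg/mL cytochalasin B for 24 h. Methanol fixation, Giemsa staining, 2000 binucleated cells per concentration scored at doses giving under 50% toxicity. χ² test against control. MCC is the lowest concentration giving a significant increase.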

CHO-K1 [3] = assay: Clastogenic activity in CHOK1 cells assessed as lowest drug concentration required to increase number of micronucleated cells after 3 hrs incubation in dark by micronucleus assay; format: functional; in short: as §2
CHO [4] = assay: Phototoxicity in transformed CHO cells after 24 hrs of UV irradiation by WST1 assay; format: functional, cell-based; settings: Cricetulus griseus, light or radiation study; in short: as §1
[5] = Phototoxicity in normal human keratinocytes after 24 hrs of UV irradiation by WST1 assay; format: cell-based; settings: Keratinocyte, light or radiation study
[6] = Phototoxicity in normal human keratinocytes after 24 hrs incubation in dark by WST1 assay; format: cell-based; settings: Keratinocyte, light or radiation study
[7] = Ratio of IC50 for normal human keratinocytes incubated in dark to IC50 for normal human keratinocytes incubated under UV irradiation; format: cell-based, Keratinocyte; settings: read-out: Ratio IC50
CHO [8] = assay: Ratio of IC50 for transformed CHO cells incubated in dark to IC50 for transformed CHO cells incubated under UV irradiation; format: functional, Cricetulus griseus
CHO-K1 [9] = assay: Clastogenic activity in CHOK1 cells assessed as induction of chromosomal mutation and misaggregation at 15 uM incubated in dark for 3 hrs by micronucleus assay in presence of protective antioxidant mannitol treated 2 hrs before compound addition; format: functional, cell-based; settings: Cricetulus griseus
In short: (§3)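 CHO-K1 cells (50,000, chamber slides, McCoy's 5A with 10% FCS) grown 24 h, then given 2 mM mannitol for 2 h at 37 °C. Then either dark treatment or irradiation at 4.5 J/cm² (UVA-visible 320–800 nm, 750 W m⁻²). Exposure 3 h at 37 °C, then 5 μg/mL cytochalasin B for 24 h. Giemsa staining; binucleated cells scored for micronuclei at 1000×.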

CHO-K1 [10] = assay: Clastogenic activity in CHOK1 cells assessed as induction of chromosomal mutation and misaggregation at 0.15 uM after 3 hrs of 4.5 J/cm'2 UV irradiation by micronucleus assay in presence of protective antioxidant mannitol treated 2 hrs before compound addition; format: functional, cell-based; settings: Cricetulus griseus; in short: as §3

| Compound | IC50 (CHO [1]) [µM] | Activity (CHO-K1 [2]) [µM] | Activity (CHO-K1 [3]; Cricetulus griseus) | IC50 (CHO [4]) [µM] | IC50 [5] [µM] | IC50 [6] [µM] | Activity (CHO-K1 [2]; Cricetulus griseus) | selectivity ratio [7] | Ratio IC50 (CHO [8]) | Activity (CHO-K1 [3]) [µM] | Activity (CHO-K1 [9]) | Activity (CHO-K1 [10]) |
| --- | --- | --- | --- | --- | --- | --- | --- | --- | --- | --- | --- | --- |
| Nc1ccc(C(=O)Nc2ccc3cc4ccc(NC(=O)c5ccc(N)cc5)cc4nc3c2)cc1 | > 50 | 0.13 | inactive | > 50 | > 50 | > 50 |  |  |  |  |  |  |
| COc1ccc(C(=O)Nc2ccc3cc4ccc(NC(=O)c5ccc(OC)cc5)cc4nc3c2)cc1 | 45.2 |  | inactive | 43.4 | > 50 | > 50 | inactive |  |  |  |  |  |
| O=C(Nc1ccc2cc3ccc(NC(=O)c4ccccc4)cc3nc2c1)c1ccccc1 | 23.8 |  | inactive | 0.26 | 0.33 | > 50 | inactive | 100 | 90 |  |  |  |
| O=C(Nc1ccc2cc3ccc(NC(=O)c4cccc5ccccc45)cc3nc2c1)c1cccc2ccccc12 | 42.3 | 0.13 | inactive | 0.32 | 24.1 | > 50 |  |  | 130 |  |  |  |
| O=C(Nc1ccc2cc3ccc(NC(=O)c4ccc(Cl)cc4)cc3nc2c1)c1ccc(Cl)cc1 | > 50 | 0.12 |  | 0.94 | 5.4 | > 50 |  |  |  | 2.38 |  |  |
| CCC(=O)Nc1ccc2cc3ccc(NC(=O)CC)cc3nc2c1 | > 50 | 0.03 |  | 2.9 | 2.4 | > 50 |  |  |  | 1.15 |  |  |
| N#Cc1ccc(C(=O)Nc2ccc3cc4ccc(NC(=O)c5ccc(C#N)cc5)cc4nc3c2)cc1 | > 50 | 0.06 | inactive | 3.46 | 33.5 | > 50 |  |  |  |  |  |  |
| CCCC(=O)Nc1ccc2cc3ccc(NC(=O)CCC)cc3nc2c1 | 38.9 | 0.007 |  | 1.34 | 0.57 | > 50 |  | 100 |  | 1.01 | Active | Active |
| Cc1ccc(C(=O)Nc2ccc3cc4ccc(NC(=O)c5ccc(C)cc5)cc4nc3c2)cc1 | 43.1 | 0.02 |  | 1.34 | 4.04 | > 50 |  |  |  | 2.11 |  |  |
| O=C(Nc1ccc2cc3ccc(NC(=O)c4ccc([N+](=O)[O-])cc4)cc3nc2c1)c1ccc([N+](=O)[O-])cc1 | 40.2 |  | inactive | > 50 | > 50 | > 50 | inactive |  |  |  |  |  |
| O=C(Nc1ccc2cc3ccc(NC(=O)c4ccc(Cl)c(Cl)c4)cc3nc2c1)c1ccc(Cl)c(Cl)c1 | > 50 |  | inactive | > 50 | > 50 | > 50 | inactive |  |  |  |  |  |
| Nc1ccc2cc3ccc(N)cc3nc2c1 [PROFLAVINE] | 1.1 | 0.004 |  | 0.52 | > 50 | > 50 |  |  |  | 0.005 |  |  |
| COC(=O)Nc1ccc2cc3ccc(NC(=O)OC)cc3nc2c1 | 15.8 | 0.21 |  | 3.8 | 8.1 | > 50 |  |  |  | 0.47 |  |  |
| O=C(Nc1ccc2cc3ccc(NC(=O)c4ccc(F)cc4)cc3nc2c1)c1ccc(F)cc1 | > 50 | 1.81 | inactive | > 50 | > 50 | > 50 |  |  |  |  |  |  |
| CC(C)(C)OC(=O)Nc1ccc2cc3ccc(NC(=O)OC(C)(C)C)cc3nc2c1 | 6.1 |  | inactive | 0.12 | 0.14 | > 50 | inactive | 100 |  |  |  |  |
| CC(C)(C)C(=O)Nc1ccc2cc3ccc(NC(=O)C(C)(C)C)cc3nc2c1 | 0.11 |  | inactive | 0.1 | 4.69 | 3.28 | inactive |  |  |  |  |  |
| O=C(Nc1ccc2cc3ccc(NC(=O)c4cc(C(F)(F)F)cc(C(F)(F)F)c4)cc3nc2c1)c1cc(C(F)(F)F)cc(C(F)(F)F)c1 | > 50 |  | inactive | > 50 | > 50 | > 50 | inactive |  |  |  |  |  |
| O=C(Nc1ccc2cc3ccc(NC(=O)c4ccco4)cc3nc2c1)c1ccco1 | 2.5 |  | inactive | 16.4 | 19.3 | 34.1 | inactive |  |  |  |  |  |
| CC(=O)Nc1ccc2cc3ccc(NC(C)=O)cc3nc2c1 | > 50 | 0.24 |  | 37.2 | 41.2 | > 50 |  |  |  | 11.01 |  |  |
